Data reported in publication PMC6030701 (EMBO Reports, 2018).

Legend:
MSP domain of MOSPD2 = target: T1, MSP domain of MOSPD2 (Homo sapiens, UniProt Q8NHP6); test: Liposome aggregation; format: biochemical; details: DLS, 25°C
T1 sequence (Q8NHP6 282-490): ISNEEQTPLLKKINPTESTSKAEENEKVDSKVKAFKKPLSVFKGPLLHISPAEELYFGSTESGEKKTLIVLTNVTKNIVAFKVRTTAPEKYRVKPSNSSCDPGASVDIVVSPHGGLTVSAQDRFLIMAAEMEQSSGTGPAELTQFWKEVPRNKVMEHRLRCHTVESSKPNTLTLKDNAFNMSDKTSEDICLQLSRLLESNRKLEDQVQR

[1] = tested on: RD/LD mutant MSP domain of MOSPD2; test: Liposome aggregation; format: biochemical; details: DLS, 25°C, FFAT peptide 380 nM, RD/LD mutant MSP 760 nM
SEC = target: the molecule itself; test: SEC
STARD3 = test: MSP domain pull-down, STARD3; format: binding; details: 6His MSP on NTA-Ni2+ resin, HeLa/STARD3 protein extract, Western blot
Outline: (§1)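 6His-tagged MSP domain (residues 282–490), from E. coli BL21 DE3 (1 mM IPTG, 20°C, 16 h), purified on Ni-NTA and by gel filtration. HeLa stable-line extract in PDB2 incubated 2.5 h, 4°C. Laemmli elution; blotted for STARD3, His, actin.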

STARD3 FA/YA = test: MSP domain pull-down, STARD3 FA/YA mutant; format: binding; details: 6His MSP on NTA-Ni2+ resin, HeLa/STARD3 FA/YA protein extract, Western blot
Outline: as §1

With “WCSGKGDMSDEDDENEFFDAPEIITMPENLGH [FFAT‐containing peptide]” the “size of liposome aggregates at end of kinetics” value (MSP domain of MOSPD2; FFAT peptide 380 nM, MSP MOSPD2 WT 760 nM) was 479 ± 87 nm, the “size of free liposomes” value (MSP domain of MOSPD2; size distribution analysis) was 97 ± 15 nm and the liposome aggregation [1] was “no aggregation was observed”.

B1: MSP domain and coiled‐coil of VAP‐A [8–212], wild type (domain or fragment, human, UniProt Q9P0L0 8-212, looked up)
chain: MAKHEQILVLDPPTDLKFKGPFTDVVTTNLKLRNPSDRKVCFKVKTTAPRRYCVRPNSGIIDPGSTVTVSVMLQPFDYDPNEKSKHKFMVQTIFAPPNTSDMEAVWKEAKPDELMDSKLRCVFEMPNENDKLNDMEPSKAVPLNASKQDGPMPKPHSVSLNDTETRKLMEECKRLQGEMMKLSEENRHLRDEGLRLRKVAHSDKP
With B1 the “stoichiometry N” value (SEC) was 2.

B2: wild‐type MSP domain of MOSPD2: recombinant MSP domain of MOSPD2 [282–490], expressed in E. coli (protein)
chain: T1 sequence (Q8NHP6 282-490)
modifications: left off: 6His, C-terminal, kept
B2 was tested, and the “interaction with STARD3” value (STARD3) was “interacted specifically with STARD3” and the “interaction with STARD3 FA/YA” value (STARD3 FA/YA) was “not with the STARD3 FA/YA mutant”.
